Experimental data as given in ChEMBL document CHEMBL3734668, “Evaluation of small molecule SecA inhibitors against methicillin-resistant Staphylococcus aureus” (Bioorg Med Chem, 2015).
≈ marks a conversion by molar mass, not a printed value. Calls of active or inactive are those of the source. The calls are words filed in the database; no cut-off is given here.

Key:
[1] = tested on: Staphylococcus aureus; assay: Bacteriostatic activity against Staphylococcus aureus Mu50 after 24 hrs; assay type: functional; conditions: Mu50, 24 h
Procedure, shortened: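 Broth microdilution per CLSI guidelines in LB. Inhibitor added to dilute early-log culture (OD600 ≈ 0.05), 37 °C, 250 rpm, 24 hrs. Run in triplicate in three separate experiments. MIC read as the lowest concentration with no growth.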

[2] = tested on: Staphylococcus aureus; assay: Bacteriostatic activity against NorA deficient Staphylococcus aureus K1758; assay type: functional
Procedure, shortened: (§1)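 Broth microdilution MIC per CLSI guidance in LB, 37 °C, shaking 250 rpm, 24 hr; run in triplicate in three separate experiments. MIC taken as lowest inhibitor concentration with no growth. Compounds from DMSO stocks; untreated controls carry equal DMSO.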

[3] = tested on: Staphylococcus aureus; assay: Bacteriostatic activity against Staphylococcus aureus Mu3 after 24 hrs; assay type: functional; conditions: Mu3, 24 h; procedure, shortened: as §1
[4] = tested on: Staphylococcus aureus; assay: Bacteriostatic activity against Staphylococcus aureus K2068 overexpressing MepA; assay type: functional; procedure, shortened: as §1
[5] = tested on: Staphylococcus aureus; assay: Bacteriostatic activity against Staphylococcus aureus K2361 overexpressing NorA; assay type: functional; procedure, shortened: as §1
[6] = tested on: Staphylococcus aureus; assay: Bacteriostatic activity against Staphylococcus aureus Newman after 24 hrs; assay type: functional; procedure, shortened: as §1
[7] = tested on: Staphylococcus aureus; assay: Bacteriostatic activity against Staphylococcus aureus N315 after 24 hrs; assay type: functional; conditions: N315, 24 h; procedure, shortened: as §1
[8] = tested on: Staphylococcus aureus; assay: Bacteriostatic activity against MepA deficient Staphylococcus aureus K2908; assay type: functional; procedure, shortened: as §1
[9] = tested on: Staphylococcus aureus; assay: Bacteriostatic activity against wild type Staphylococcus aureus 8325-4; assay type: functional; procedure, shortened: as §1
[10] = target: T1, Protein translocase subunit SecA 2 (Staphylococcus aureus (strain NCTC 8325), UniProt Q2FUW6); assay: Inhibition of Staphylococcus aureus ATCC 35556 SecA2 expressed in Escherichia coli BL21-gammaDE3 assessed as reduction in intrinsic ATPase activity incubated for 3 hrs measured by malachite green colorimetric method
T1 sequence (Q2FUW6 whole entry): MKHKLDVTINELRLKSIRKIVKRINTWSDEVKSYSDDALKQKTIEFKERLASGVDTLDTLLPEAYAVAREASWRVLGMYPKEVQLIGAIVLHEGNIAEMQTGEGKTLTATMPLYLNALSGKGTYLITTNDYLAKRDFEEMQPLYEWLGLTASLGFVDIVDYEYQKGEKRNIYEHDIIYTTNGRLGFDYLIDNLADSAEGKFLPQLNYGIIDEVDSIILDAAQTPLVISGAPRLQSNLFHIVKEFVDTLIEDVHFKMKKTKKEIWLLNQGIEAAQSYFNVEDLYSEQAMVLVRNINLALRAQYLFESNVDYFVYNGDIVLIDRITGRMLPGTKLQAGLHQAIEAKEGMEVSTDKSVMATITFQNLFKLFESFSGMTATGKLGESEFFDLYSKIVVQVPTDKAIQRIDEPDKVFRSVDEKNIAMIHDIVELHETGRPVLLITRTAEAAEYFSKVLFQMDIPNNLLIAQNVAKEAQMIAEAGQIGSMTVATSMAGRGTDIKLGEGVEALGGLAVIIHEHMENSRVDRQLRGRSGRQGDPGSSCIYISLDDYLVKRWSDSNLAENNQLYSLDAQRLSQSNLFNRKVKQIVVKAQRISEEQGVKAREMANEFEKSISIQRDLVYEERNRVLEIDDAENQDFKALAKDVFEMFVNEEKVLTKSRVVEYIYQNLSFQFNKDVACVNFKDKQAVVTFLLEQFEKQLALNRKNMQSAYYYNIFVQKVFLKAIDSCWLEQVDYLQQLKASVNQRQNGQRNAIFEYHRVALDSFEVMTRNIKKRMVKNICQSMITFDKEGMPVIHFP

[11] = target: T2, Protein translocase subunit SecA 1 (Staphylococcus aureus (strain NCTC 8325), UniProt O06446); assay: Inhibition of Staphylococcus aureus ATCC 35556 SecA1 expressed in Escherichia coli BL21-gammaDE3 assessed as reduction in intrinsic ATPase activity incubated for 3 hrs measured by malachite green colorimetric method
T2 sequence (O06446 whole entry): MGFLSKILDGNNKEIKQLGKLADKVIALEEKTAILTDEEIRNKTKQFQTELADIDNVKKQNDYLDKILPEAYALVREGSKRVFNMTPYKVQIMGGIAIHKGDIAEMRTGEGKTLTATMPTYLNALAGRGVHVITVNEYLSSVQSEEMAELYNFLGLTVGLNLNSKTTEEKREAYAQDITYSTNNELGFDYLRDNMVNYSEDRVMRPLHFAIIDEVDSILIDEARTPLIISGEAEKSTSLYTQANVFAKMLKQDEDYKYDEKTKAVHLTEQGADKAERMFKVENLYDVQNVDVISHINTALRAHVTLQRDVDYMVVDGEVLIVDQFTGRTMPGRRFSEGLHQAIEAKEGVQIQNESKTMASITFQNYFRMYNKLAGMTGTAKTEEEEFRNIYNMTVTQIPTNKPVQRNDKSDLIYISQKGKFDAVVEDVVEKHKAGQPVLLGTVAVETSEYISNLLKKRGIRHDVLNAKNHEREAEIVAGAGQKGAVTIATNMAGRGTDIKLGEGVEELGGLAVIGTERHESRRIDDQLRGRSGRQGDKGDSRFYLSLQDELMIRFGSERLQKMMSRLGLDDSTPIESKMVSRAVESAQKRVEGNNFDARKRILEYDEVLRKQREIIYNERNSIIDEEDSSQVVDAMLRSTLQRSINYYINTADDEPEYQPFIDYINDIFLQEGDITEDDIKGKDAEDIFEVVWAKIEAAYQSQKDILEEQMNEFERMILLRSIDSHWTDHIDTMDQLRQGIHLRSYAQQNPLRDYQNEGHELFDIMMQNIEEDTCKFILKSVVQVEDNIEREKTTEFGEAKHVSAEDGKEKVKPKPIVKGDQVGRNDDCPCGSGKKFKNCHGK

[12] = tested on: Staphylococcus aureus; assay: Bacteriostatic activity against Staphylococcus aureus ATCC 6538 after 24 hrs; assay type: functional; conditions: ATCC 6538, 24 h
[13] = target: T2, Protein translocase subunit SecA 1; assay: Inhibition of Staphylococcus aureus ATCC 35556 SecA1 liposomal ion channel activity in Xenopus laevis oocytes incubated for 3 hrs measured by recording ion current for 1 min; assay type: cell-based
Procedure, shortened: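 Xenopus laevis oocytes injected at animal pole with 50 nl containing 120 ng liposomes, 120 ng SaSecA1, 14 ng proOmpA, 2 mM ATP, 1 mM Mg(OAc)2 plus varying inhibitor. Incubated 3 hr at 23 °C, then ion current recorded continuously 1 min.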

[14] = target: T3, Protein translocase subunit SecA 1 (Staphylococcus aureus (strain NCTC 8325)) (UniProt O06446); assay: Binding affinity to SecA1 in Staphylococcus aureus ATCC 6538 whole cell lysate incubated for 1 hr by Streptavidin-based pull down assay
T3 sequence (whole entry): T2 sequence (O06446 whole entry)
Procedure, shortened: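 Lysate precleared on streptavidin magnetic beads (4 °C, 1 hr), then rolled ±400 μM biotinylated probe at 4 °C, 1 hr. Beads washed three times, boiled in SDS buffer; SaSecA1 detected by Western blot using cross-reacting EcSecA antibody.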

[15] = Inhibition of Escherichia coli SecA N68 mutant ATPase activity

Work on `CCn1cc(C(=O)O)c(=O)c2cc(F)c(N3CCNCC3)cc21` [NORFLOXACIN] yielded an MIC [1] of 250 µg/mL (≈ 783 µM).

In the case of `CC1(C)S[C@@H]2[C@H](NC(=O)[C@H](N)c3ccccc3)C(=O)N2[C@H]1C(=O)O` [AMPICILLIN], the MIC [1] is reported as 1000 µg/mL (≈ 2860 µM).

For `CC[C@H]1OC(=O)[C@H](C)[C@@H](O[C@H]2C[C@@](C)(OC)[C@@H](O)[C@H](C)O2)[C@H](C)[C@@H](O[C@@H]2O[C@H](C)C[C@H](N(C)C)[C@H]2O)[C@](C)(O)C[C@@H](C)C(=O)[C@H](C)[C@@H](O)[C@]1(C)O` [ERYTHROMYCIN], the MIC [1] was > 1250 µg/mL.

With `O=C([O-])c1c(Cl)c(Cl)c(Cl)c(Cl)c1-c1c2cc(I)c(=O)c(I)c-2oc2c(I)c([O-])c(I)cc12.[Na+].[Na+]` [ROSE BENGAL SODIUM] the MIC [2] was 22 µg/mL, the MIC [3] was 59 µg/mL and the MIC [4] was 15 µg/mL. The MIC [5] was 35 µg/mL, the MIC [6] was 51 µg/mL and the MIC [7] was 21 µg/mL. For the same molecule, the MIC [8] was 11 µg/mL, the MIC [9] was 13 µg/mL and the IC50 [10] was 2 µM.

Molecule `NC[C@H]1O[C@H](O[C@H]2[C@H](O)[C@@H](O[C@H]3O[C@H](CO)[C@@H](O)[C@H](N)[C@H]3O)[C@H](N)C[C@@H]2N)[C@H](O)[C@@H](O)[C@@H]1O` [KANAMYCIN] has an MIC [1] of 1000 µg/mL (≈ 2060 µM).

For `CN[C@@H](CC(C)C)C(=O)N[C@H]1C(=O)N[C@@H](CC(N)=O)C(=O)N[C@H]2C(=O)N[C@H]3C(=O)N[C@H](C(=O)N[C@@H](C(=O)O)c4cc(O)cc(O)c4-c4cc3ccc4O)[C@H](O)c3ccc(c(Cl)c3)Oc3cc2cc(c3O[C@H]2O[C@@H](CO)[C@H](O)[C@@H](O)[C@@H]2O[C@@H]2C[C@@](C)(N)[C@@H](O)[C@@H](C)O2)Oc2ccc(cc2Cl)[C@H]1O`, the MIC [1] was 8 µg/mL (≈ 5.52 µM).

For `Oc1ccc2c(c1)Oc1cc(O)ccc1C2C1CCCC1`, the MIC [3] was 14 µg/mL (≈ 49.6 µM), the MIC [6] was 7 µg/mL (≈ 24.8 µM) and the IC50 [11] was 35 µM. For the same molecule, the MIC [12] was 11 µg/mL (≈ 39 µM), the IC50 [13] was 2 µM and the MIC [7] was 14 µg/mL (≈ 49.6 µM). The MIC [1] was 14 µg/mL (≈ 49.6 µM) and the IC50 [10] was 30 µM.

With `O=C(CCCC[C@@H]1SC[C@@H]2NC(=O)N[C@@H]21)NCCCCCCC1c2ccc(O)cc2Oc2cc(O)ccc21` the Activity [14] was “Active” and the IC50 [15] was 90 µM.

With `CN(C)[C@@H]1C(O)=C(C(N)=O)C(=O)[C@@]2(O)C(O)=C3C(=O)c4c(O)cccc4[C@@](C)(O)[C@H]3C[C@@H]12` [TETRACYCLINE] the MIC [1] was 63 µg/mL (≈ 142 µM).

With `CO[C@H]1/C=C/O[C@@]2(C)Oc3c(C)c(O)c4c(O)c(c(/C=N/N5CCN(C)CC5)c(O)c4c3C2=O)NC(=O)/C(C)=C\C=C\[C@H](C)[C@H](O)[C@@H](C)[C@@H](O)[C@@H](C)[C@H](OC(C)=O)[C@@H]1C` [RIFAMPIN] the MIC [1] was > 1000 µg/mL.
